Assay results: PMC2191018 (The Journal of Experimental Medicine, 1993)
Where two headings read alike, the source gives them in different places.

Experiments:
Kd molecule [1] = conditions: cited from earlier work
[2] = tested on: TCR of biotin-YIPSAEK(IASA)I-specific CTL clones; conditions: different cell types; cited from earlier work
N9 TCR / Kd molecule = assay: Inhibition of N9 TCR photoaffinity labeling by competitor peptides and mAbs; assay type: binding, mouse; conditions: competitor peptide at 300-fold molar excess; N9 cells; SDS-PAGE 10%, nonreducing
CTL clone N9 = assay: 51Cr-release CTL recognition assay, clone N9; assay type: cell-based, mouse
In short: (§1)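 Test peptide derivatives were titrated in threefold dilutions on P815 target cells in a 51Cr-release assay at an E/T ratio of 3:1, run 4 h at 37°C. Specific lysis = 100 × (experimental − spontaneous)/(total − spontaneous). Relative antigenic activity = concentration of the reference photoprobe giving 50% maximal lysis divided by that of the variant.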

[3] = tested on: TCR of biotin-YIPSAEK(IASA)I-specific CTL clones; assay: TCR photoaffinity labeling on living CTL clones; assay type: binding, mouse; conditions: for TCR photoaffinity labeling: 4-5 h 37 C, UV 312 nm 5 min, TCR immunoprecipitated, SDS-PAGE
In short: (§2)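 Live CTL clone cells were washed into DMEM with 0.5% FCS and 10 mM Hepes. They were incubated with biotinylated 125I-IASA photoprobe (~2,000 Ci/mmol) plus human β2m, 4-5 h at 37°C in 5% CO2, then UV irradiated at 312 nm for 5 min at 4°C. Cells were lysed in 0.7% NP-40 with leupeptin, PMSF and iodoacetamide. Kd (mAb 20-8-4S) or TCR-α/β (H57-597) was immunoprecipitated and run on 10% reducing SDS-PAGE.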

[4] = tested on: biotin-YIPSAEK(IASA)I-specific CTL clones; assay: CTL recognition of peptide derivatives, statements over several clones; assay type: cell-based, mouse
In short: as §1

Kd molecule [5] = conditions: compared with isomeric IASA-YIPSAEK(biotin)I or the parent derivative; cited from earlier work
Kd molecule [6] = assay: Kd photoaffinity labeling on CTL clones; assay type: binding, mouse; conditions: UV irradiation, Kd immunoprecipitated, SDS-PAGE 10%, reducing
In short: as §2

What does the source list for IASA-YIPSAEK(biotin)I?
Kd photoaffinity labeling (Kd molecule [1]): selectively labeled the Kd molecules; TCR photoaffinity labeling [2]: failsto label

Which “effect on N9 TCR labeling by biotin-YIPSAEK(125IASA)I” value (N9 TCR / Kd molecule) does the source give for YIPSAEKI [PbCS 253-260] here?
The value was “abolished”.

For “biotin-YIPSAEK (4-azido benzoic acid [ABA]I [biotin-YIPSAEK(ABA)I]”, which “efficiency of recognition relative to the original photoprobe” value (CTL clone N9; clone N9, versus biotin-YIPSAEK(IASA)I) is on record?
Its value is “about 50 times”.

For biotin-YIPSAEK(125IASA)I, which TCR photoaffinity labeling ([3]; clone N1) is on record?
The TCR photoaffinity labeling was “No significant TCR labeling”.

And the TCR photoaffinity labeling ([3]; clone N4)?
The TCR photoaffinity labeling was “showed TCR photoaffinity labeling”.

What about the TCR photoaffinity labeling ([3]; clone N9) of the same substance?
Its TCR photoaffinity labeling is “showed TCR photoaffinity labeling”.

And the “photoaffinity-labeled TCR chain” value ([3]; clone N9, two-dimensional gel electrophoresis)?
The value was “labeled both chains”.

What about the TCR photoaffinity labeling ([3]; clone N11) of the same substance?
Its TCR photoaffinity labeling is “showed TCR photoaffinity labeling”.

What about the TCR photoaffinity labeling ([3]; clone O1) of the same substance?
Its TCR photoaffinity labeling is “No significant TCR labeling”.

What about the TCR photoaffinity labeling ([3]; clone O7) of the same substance?
The TCR photoaffinity labeling was “No significant TCR labeling”.

And the TCR photoaffinity labeling ([3]; clone O11)?
Its TCR photoaffinity labeling is “No significant TCR labeling”.

Which “improvement of recognition on removal of the iodine from the IASA group” value ([4]; the other four clones, versus biotin-YIPSAEK(IASA)I) does the source give for biotin-YIPSAEK(ASA)I here?
Its value is 6-12 fold.

Which “recognition by clone N9 compared with the original conjugate” value (CTL clone N9; clone N9, only clone among the eight to recognize this variant) does the source give for biotin-YIPSAEK(BA)I here?
Its value is “as efficientlyas the original”.

Which Kd photoaffinity labeling (Kd molecule [1]) does the source give for biotin-YIPSAEK(IASA)I here?
Its Kd photoaffinity labeling is “could not”.

What about the “recognition by clone O8” value ([4]; additional clone 08, data not shown) of the same substance?
The value was “recognized”.

And the “binding to Kd molecules” value (Kd molecule [5])?
Its value is “bound equally efficiently”.

With “lZSlASA-YIPSAEK(biotin)I [125IASA-YIPSAEK(biotin)I]” as the substance, how does the Kd photoaffinity labeling (Kd molecule [6]; clone N1) read?
The Kd photoaffinity labeling was “slightly reduced”.

What about the Kd photoaffinity labeling (Kd molecule [6]; clone N4) of the same substance?
The Kd photoaffinity labeling was “efficient”.

And the Kd photoaffinity labeling (Kd molecule [6]; clone N6)?
Its Kd photoaffinity labeling is “efficient”.

What about the Kd photoaffinity labeling (Kd molecule [6]; clone N9) of the same substance?
Its Kd photoaffinity labeling is “efficient”.

What about the Kd photoaffinity labeling (Kd molecule [6]; clone N11) of the same substance?
Its Kd photoaffinity labeling is “slightly reduced”.

What about the Kd photoaffinity labeling (Kd molecule [6]; clone O1) of the same substance?
Its Kd photoaffinity labeling is “efficient”.
